Active and inactive are the calls of the source. No cut-off for these calls is given here.
How the values were obtained:
[1] = biological target: T1, Mitogen-activated protein kinase 12 (Homo sapiens) (UniProt P53778); assay: Inhibition of human SAPK3 assessed as residual activity at 10 uM by KinaseProfiler assay
T1 sequence (whole entry): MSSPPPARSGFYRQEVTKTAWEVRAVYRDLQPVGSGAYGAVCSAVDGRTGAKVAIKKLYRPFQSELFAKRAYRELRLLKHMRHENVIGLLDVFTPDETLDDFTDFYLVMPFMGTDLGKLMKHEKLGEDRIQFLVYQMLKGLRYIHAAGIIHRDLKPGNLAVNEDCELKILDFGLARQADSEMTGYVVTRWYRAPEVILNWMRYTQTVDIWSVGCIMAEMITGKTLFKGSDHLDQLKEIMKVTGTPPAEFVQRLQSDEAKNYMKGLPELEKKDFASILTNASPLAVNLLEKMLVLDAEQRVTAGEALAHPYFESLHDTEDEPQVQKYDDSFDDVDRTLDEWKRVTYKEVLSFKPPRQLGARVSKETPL
Procedure, shortened: (§1)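 Radioactive phosphorylation assays were run by an outsourced profiling service. Each of 31 human kinases was tested with inhibitor at 10 µM. Residual activity is expressed as a percentage of the mean activity in positive-control wells, which contained all reaction components except inhibitor plus DMSO as solvent control.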

[2] = biological target: 5'-AMP-activated protein kinase catalytic subunit alpha-1 (Homo sapiens) (UniProt Q13131); assay: Inhibition of human AMPKalpha1 assessed as residual activity at 10 uM by KinaseProfiler assay; procedure, shortened: as §1
[3] = biological target: MAP kinase-activated protein kinase 3 (Homo sapiens) (UniProt Q16644); assay: Inhibition of human MAPKAP-K3 assessed as residual activity at 10 uM by KinaseProfiler assay; procedure, shortened: as §1
[4] = biological target: T2, Serine/threonine-protein kinase Chk1 (Homo sapiens) (UniProt O14757); assay: Inhibition of human CHK1 assessed as residual activity at 10 uM by KinaseProfiler assay; procedure, shortened: as §1
T2 sequence (whole entry): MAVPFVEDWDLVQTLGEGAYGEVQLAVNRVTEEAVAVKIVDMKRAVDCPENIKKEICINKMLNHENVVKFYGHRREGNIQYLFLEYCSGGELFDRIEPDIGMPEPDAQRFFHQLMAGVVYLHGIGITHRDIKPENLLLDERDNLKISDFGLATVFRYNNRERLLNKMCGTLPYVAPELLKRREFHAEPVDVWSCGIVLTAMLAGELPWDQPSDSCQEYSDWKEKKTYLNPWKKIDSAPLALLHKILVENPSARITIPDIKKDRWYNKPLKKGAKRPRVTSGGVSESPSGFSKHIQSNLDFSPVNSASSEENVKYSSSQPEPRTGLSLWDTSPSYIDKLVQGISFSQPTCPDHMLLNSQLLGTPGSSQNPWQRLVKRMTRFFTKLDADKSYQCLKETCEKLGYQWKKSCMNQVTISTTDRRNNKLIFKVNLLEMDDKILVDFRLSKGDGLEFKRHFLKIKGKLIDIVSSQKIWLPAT

[5] = biological target: Tyrosine-protein kinase Lyn (Homo sapiens) (UniProt P07948); assay: Inhibition of human Lyn assessed as residual activity at 10 uM by KinaseProfiler assay; procedure, shortened: as §1
[6] = biological target: Tyrosine-protein kinase Fgr (Homo sapiens) (UniProt P09769); assay: Inhibition of human Fgr assessed as residual activity at 10 uM by KinaseProfiler assay; procedure, shortened: as §1
[7] = biological target: Rho-associated protein kinase 2 (Homo sapiens) (UniProt O75116); assay: Inhibition of human ROCK2 assessed as residual activity at 10 uM by KinaseProfiler assay; procedure, shortened: as §1
[8] = biological target: Mitogen-activated protein kinase 1 (Homo sapiens) (UniProt P28482); assay: Inhibition of human MAPK2 assessed as residual activity at 10 uM by KinaseProfiler assay; procedure, shortened: as §1
[9] = biological target: T3, MAP kinase-activated protein kinase 5 (Homo sapiens) (UniProt Q8IW41); assay: Inhibition of human PRAK assessed as residual activity at 10 uM by KinaseProfiler assay; procedure, shortened: as §1
T3 sequence (whole entry): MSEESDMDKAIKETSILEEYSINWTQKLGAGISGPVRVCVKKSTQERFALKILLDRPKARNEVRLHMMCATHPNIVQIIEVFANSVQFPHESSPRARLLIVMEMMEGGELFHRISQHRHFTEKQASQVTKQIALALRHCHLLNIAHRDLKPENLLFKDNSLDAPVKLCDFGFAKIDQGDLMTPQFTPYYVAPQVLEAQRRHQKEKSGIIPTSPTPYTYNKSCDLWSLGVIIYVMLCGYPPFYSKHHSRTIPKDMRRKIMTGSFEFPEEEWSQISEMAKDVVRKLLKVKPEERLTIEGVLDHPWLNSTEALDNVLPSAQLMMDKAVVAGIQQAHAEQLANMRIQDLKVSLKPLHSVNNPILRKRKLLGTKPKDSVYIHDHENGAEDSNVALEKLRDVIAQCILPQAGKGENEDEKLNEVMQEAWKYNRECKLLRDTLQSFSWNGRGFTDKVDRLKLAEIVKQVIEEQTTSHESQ

[10] = biological target: Mitogen-activated protein kinase 14 (Homo sapiens) (UniProt Q16539); assay: Inhibition of human SAPK2a assessed as residual activity at 10 uM by KinaseProfiler assay; procedure, shortened: as §1
[11] = biological target: T4, Mitogen-activated protein kinase 13 (Homo sapiens) (UniProt O15264); assay: Inhibition of human SAPK4 assessed as residual activity at 10 uM by KinaseProfiler assay; procedure, shortened: as §1
T4 sequence (whole entry): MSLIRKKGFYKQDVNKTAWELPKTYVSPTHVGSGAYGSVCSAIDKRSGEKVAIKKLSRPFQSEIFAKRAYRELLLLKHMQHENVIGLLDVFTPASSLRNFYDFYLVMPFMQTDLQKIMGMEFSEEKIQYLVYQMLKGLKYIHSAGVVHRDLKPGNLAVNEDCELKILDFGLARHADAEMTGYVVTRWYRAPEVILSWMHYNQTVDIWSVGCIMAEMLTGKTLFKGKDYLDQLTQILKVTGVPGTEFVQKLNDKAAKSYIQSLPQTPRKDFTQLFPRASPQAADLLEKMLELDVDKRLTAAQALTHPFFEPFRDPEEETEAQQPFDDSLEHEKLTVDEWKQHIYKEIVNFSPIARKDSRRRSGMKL

[12] = biological target: 5'-AMP-activated protein kinase catalytic subunit alpha-2 (Homo sapiens) (UniProt P54646); assay: Inhibition of human AMPKalpha2 assessed as residual activity at 10 uM by KinaseProfiler assay; procedure, shortened: as §1
[13] = biological target: RAC-alpha serine/threonine-protein kinase (Homo sapiens) (UniProt P31749); assay: Inhibition of human PKBalpha assessed as residual activity at 10 uM by KinaseProfiler assay; procedure, shortened: as §1
[14] = biological target: Tyrosine-protein kinase SYK (Homo sapiens) (UniProt P43405); assay: Inhibition of human Syk assessed as residual activity at 10 uM by KinaseProfiler assay; procedure, shortened: as §1
Homo sapiens = organism: Homo sapiens; assay: Inhibition of human PKA assessed as residual activity at 10 uM by KinaseProfiler assay; procedure, shortened: as §1
TE-2 = assay: Cytotoxicity against GFP-tagged human TE2 cells assessed as cell viability at 10 uM after 24 hrs by MTT assay; type: functional, cell-based
Procedure, shortened: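 Esophageal TE2 cells stably carrying GFP or CK2α were plated at 1 × 10⁴ cells/well and grown 24 h. They were then exposed for 24 h, given MTT at 4 mg/mL final for 2 h, formazan dissolved in DMSO, absorbance at 570 nm.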

Sequence of Tyrosine-protein kinase Lyn (Homo sapiens) (P07948 2-512 limits assumed): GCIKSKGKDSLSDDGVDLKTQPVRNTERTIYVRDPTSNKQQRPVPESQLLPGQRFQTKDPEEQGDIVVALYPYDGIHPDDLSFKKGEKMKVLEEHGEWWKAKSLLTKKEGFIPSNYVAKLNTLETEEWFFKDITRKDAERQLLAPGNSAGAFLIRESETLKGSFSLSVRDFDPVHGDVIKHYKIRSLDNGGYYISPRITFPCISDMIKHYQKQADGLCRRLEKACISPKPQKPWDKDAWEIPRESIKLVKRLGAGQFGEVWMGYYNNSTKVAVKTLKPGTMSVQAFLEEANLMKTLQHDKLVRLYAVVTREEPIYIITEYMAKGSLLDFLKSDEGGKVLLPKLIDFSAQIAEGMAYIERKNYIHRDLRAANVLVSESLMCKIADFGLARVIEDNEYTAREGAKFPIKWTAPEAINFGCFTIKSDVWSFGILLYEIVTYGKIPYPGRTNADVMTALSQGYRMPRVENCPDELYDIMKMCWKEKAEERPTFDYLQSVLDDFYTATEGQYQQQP
Sequence of Mitogen-activated protein kinase 14 (Homo sapiens) (Q16539 whole entry): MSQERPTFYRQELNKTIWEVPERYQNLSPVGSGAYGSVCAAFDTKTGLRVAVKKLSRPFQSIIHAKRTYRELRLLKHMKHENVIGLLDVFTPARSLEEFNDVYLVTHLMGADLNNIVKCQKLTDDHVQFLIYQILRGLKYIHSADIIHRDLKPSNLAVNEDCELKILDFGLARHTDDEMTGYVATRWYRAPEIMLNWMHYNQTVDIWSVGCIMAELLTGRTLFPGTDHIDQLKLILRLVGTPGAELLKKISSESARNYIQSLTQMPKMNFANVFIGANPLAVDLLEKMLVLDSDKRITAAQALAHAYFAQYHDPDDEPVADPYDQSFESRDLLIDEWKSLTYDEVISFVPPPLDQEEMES
Sequence of MAP kinase-activated protein kinase 3 (Homo sapiens) (Q16644 whole entry, looked up): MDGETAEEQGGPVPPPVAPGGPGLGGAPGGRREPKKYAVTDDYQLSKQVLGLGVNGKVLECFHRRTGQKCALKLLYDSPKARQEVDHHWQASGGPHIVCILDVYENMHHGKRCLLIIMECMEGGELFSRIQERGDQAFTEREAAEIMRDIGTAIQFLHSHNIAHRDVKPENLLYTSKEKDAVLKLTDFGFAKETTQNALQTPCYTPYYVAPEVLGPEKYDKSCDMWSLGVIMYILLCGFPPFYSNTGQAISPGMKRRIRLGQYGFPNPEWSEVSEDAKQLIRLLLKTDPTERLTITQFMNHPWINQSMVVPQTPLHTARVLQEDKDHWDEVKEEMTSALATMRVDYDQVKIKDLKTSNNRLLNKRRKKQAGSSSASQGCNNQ
Sequence of RAC-alpha serine/threonine-protein kinase (Homo sapiens) (P31749 whole entry): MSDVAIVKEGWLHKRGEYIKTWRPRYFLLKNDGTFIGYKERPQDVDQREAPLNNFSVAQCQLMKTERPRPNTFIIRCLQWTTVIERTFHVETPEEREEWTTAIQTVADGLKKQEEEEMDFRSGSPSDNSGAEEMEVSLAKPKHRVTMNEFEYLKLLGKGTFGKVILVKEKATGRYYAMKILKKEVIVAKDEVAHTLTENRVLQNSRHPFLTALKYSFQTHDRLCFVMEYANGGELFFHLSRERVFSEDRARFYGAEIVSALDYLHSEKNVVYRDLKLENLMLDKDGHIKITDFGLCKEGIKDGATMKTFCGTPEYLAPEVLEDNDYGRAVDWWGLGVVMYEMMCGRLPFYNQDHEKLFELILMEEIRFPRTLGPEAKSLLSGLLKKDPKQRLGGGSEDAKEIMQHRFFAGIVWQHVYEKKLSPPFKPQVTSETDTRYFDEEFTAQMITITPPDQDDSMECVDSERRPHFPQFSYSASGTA
Sequence of Rho-associated protein kinase 2 (Homo sapiens) (O75116 whole entry, looked up): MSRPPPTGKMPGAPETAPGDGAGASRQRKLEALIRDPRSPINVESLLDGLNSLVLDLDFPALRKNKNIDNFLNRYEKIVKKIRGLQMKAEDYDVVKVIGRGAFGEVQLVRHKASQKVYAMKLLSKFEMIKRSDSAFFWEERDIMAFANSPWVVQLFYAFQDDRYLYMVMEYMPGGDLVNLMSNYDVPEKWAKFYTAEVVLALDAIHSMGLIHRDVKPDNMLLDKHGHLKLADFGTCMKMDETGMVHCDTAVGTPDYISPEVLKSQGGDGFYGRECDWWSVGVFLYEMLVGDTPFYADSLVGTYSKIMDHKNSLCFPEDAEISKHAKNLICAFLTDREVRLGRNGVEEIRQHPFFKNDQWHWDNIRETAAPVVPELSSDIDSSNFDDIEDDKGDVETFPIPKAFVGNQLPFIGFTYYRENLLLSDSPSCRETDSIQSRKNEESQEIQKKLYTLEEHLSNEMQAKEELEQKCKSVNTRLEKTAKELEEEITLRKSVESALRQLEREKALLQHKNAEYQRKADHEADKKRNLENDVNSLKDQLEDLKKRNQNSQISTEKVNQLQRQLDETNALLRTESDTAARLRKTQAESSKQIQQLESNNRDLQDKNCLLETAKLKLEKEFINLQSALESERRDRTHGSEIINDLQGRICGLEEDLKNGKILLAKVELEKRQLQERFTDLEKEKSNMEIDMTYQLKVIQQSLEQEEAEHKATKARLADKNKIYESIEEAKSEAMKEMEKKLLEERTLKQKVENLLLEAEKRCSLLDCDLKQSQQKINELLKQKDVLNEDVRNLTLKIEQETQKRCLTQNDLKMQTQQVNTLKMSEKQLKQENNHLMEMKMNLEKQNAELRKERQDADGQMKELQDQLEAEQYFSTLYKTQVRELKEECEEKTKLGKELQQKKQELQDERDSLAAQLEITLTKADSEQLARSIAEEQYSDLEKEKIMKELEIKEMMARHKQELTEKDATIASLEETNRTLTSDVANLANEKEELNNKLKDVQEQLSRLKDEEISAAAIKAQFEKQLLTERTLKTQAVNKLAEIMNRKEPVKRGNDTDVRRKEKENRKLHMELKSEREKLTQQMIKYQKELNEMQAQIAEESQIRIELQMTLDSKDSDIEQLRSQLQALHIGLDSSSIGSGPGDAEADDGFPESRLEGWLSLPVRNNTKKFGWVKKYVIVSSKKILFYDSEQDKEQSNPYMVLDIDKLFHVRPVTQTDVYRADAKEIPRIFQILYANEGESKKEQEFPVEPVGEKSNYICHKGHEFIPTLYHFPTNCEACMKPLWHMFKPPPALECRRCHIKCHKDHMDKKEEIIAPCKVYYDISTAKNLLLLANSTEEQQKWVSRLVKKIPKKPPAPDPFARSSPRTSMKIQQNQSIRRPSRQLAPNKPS
Sequence of Tyrosine-protein kinase Fgr (Homo sapiens) (P09769 2-529 limits assumed): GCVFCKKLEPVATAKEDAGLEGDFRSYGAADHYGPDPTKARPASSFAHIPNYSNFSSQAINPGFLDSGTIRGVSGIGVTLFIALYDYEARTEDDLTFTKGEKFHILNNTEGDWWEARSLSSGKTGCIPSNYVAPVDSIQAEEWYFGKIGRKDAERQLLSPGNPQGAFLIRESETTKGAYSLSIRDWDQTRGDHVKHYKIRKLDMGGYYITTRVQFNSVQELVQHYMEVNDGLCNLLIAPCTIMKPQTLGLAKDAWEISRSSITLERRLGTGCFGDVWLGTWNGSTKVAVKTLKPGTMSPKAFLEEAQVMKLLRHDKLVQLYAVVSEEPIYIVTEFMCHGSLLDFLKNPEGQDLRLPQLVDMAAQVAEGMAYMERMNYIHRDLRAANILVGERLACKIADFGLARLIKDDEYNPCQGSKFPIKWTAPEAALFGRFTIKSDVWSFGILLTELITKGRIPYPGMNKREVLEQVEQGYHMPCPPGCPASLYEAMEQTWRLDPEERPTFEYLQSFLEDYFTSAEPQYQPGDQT
Sequence of 5'-AMP-activated protein kinase catalytic subunit alpha-1 (Homo sapiens) (Q13131 whole entry, looked up): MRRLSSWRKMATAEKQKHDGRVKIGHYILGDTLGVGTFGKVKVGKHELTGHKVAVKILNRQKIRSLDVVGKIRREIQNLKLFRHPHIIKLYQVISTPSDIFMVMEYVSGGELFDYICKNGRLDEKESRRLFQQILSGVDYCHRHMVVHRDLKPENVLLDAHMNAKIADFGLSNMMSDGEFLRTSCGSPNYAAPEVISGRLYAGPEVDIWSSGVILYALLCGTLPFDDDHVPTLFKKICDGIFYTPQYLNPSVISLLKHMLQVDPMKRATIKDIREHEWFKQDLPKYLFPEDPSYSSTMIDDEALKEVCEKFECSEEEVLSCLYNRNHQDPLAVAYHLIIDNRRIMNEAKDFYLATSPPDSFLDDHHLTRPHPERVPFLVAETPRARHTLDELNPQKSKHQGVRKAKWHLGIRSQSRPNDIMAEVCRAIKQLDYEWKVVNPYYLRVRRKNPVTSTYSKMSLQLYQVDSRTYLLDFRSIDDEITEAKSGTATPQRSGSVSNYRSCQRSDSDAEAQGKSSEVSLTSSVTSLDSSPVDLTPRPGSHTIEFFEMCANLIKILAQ
Sequence of 5'-AMP-activated protein kinase catalytic subunit alpha-2 (Homo sapiens) (P54646 whole entry, looked up): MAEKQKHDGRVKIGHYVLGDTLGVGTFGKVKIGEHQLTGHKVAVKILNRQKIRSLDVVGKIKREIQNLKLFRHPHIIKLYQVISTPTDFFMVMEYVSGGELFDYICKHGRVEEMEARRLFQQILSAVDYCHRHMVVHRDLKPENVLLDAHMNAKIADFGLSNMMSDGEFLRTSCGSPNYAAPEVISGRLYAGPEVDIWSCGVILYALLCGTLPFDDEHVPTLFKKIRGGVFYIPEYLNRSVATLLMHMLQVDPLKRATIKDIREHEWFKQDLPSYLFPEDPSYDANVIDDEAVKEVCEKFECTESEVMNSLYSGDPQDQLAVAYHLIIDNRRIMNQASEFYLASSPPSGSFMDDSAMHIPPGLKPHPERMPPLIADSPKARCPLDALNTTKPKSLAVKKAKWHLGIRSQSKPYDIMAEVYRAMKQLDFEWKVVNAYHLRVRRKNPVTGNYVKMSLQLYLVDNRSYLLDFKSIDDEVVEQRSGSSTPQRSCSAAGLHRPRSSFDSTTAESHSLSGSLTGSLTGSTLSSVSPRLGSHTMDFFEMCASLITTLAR

Compound | Activity [1] | Activity [2] | Activity [3] | Activity [4] | Activity [5] | Activity [6] | Activity [7] | Activity [8] | Activity [9] | Activity [10] | Activity [11] | Activity [12] | Activity [13] | Activity [14] | Activity (Homo sapiens) | Activity (TE-2)
CCOC(=O)C1=C(C)N=c2s/c(=C\c3cc(O)c(O)c(O)c3)c(=O)n2C1c1ccc(Cl)cc1 (configuration not stated) | 63% | 64% | 122% | 127% | 5% | 75% | 108% | 87% | 28% | 59% | 76% | 48% | 50% | 28% | 92% | 
CCOC(=O)C1=C(C)N=c2s/c(=C\c3ccc(O)c(O)c3)c(=O)n2C1c1ccc(Cl)cc1 (configuration not stated) | 69% | 82% | 117% | 117% | 20% | 98% | 89% | 85% | 36% | 72% | 79% | 65% | 90% | 77% | 130% | Active
Brc1c(Br)c(Br)c2[nH]nnc2c1Br | 29% | 75% | 95% | 149% | 113% | 102% | 73% | 104% | 60% | 99% | 106% | 83% | 61% | 87% | 109% | Active
